Assays:
Type in all cases: functional
Rattus norvegicus [1] = experiment: Ability (% reversal in rats) to reverse electroconvulsive shock-induced amnesia in rodents at a dose of 0.0010 (mg/kg) (following i.m. administration)
In short: (§1)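 Passive avoidance (step-through, lighted vs darkened compartment). […], ECS (20 mA, 1 s) was given transcorneally via saline-soaked electrodes, and maximal hindlimb extension was required. Drug was given im at selected doses 2 h post-training. One hour later, entry latency to the dark side was recorded, with 60 s counted as retention. At least 75% of ECS controls had to be amnesic. Replicates were mostly not run.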

Rattus norvegicus [2] = experiment: Ability (% reversal in rats) to reverse electroconvulsive shock-induced amnesia in rodents at a dose of 0.10 (mg/kg) (following intramuscular dosing); in short: as §1
Rattus norvegicus [3] = experiment: Compound was tested for its ability (% reversal in rats) to reverse electroconvulsive shock-induced amnesia in rodents at a dose of 0.032 (mg/kg) administered intramuscularly (im); in short: as §1
Rattus norvegicus [4] = experiment: Compound was tested for its ability (% reversal in rats) to reverse electroconvulsive shock-induced amnesia in rodents at a dose of 1 (mg/kg) administered intramuscularly (im); in short: as §1
Rattus norvegicus [5] = experiment: Compound was tested for its ability (% reversal in rats) to reverse electroconvulsive shock-induced amnesia in rodents at a dose of 0.0001 (mg/kg) administered intramuscularly (im); in short: as §1
Rattus norvegicus [6] = experiment: Ability (% reversal in rats) to reverse electroconvulsive shock-induced amnesia in rodents at a dose of 0.010 (mg/kg) administered intramuscularly (im); in short: as §1
Rattus norvegicus [7] = experiment: Compound was tested for its ability (% reversal in rats) to reverse electroconvulsive shock-induced amnesia in rodents at a dose of 100 (mg/kg) administered intramuscularly (im); in short: as §1
Rattus norvegicus [8] = experiment: Compound was tested for its ability (% reversal in rats) to reverse electroconvulsive shock-induced amnesia in rodents at a dose of 10 (mg/kg) administered intramuscularly (im); in short: as §1
Rattus norvegicus [9] = experiment: Compound was tested for its ability (% reversal in rats) to reverse electroconvulsive shock-induced amnesia in rodents at a dose of 1 (mg/kg) administered intramuscularly (im).; in short: as §1
Rattus norvegicus [10] = experiment: Compound was tested for its ability (% reversal in rats) to reverse electroconvulsive shock-induced amnesia in rodents at a dose of 0.0010 (mg/kg) administered intramuscularly (im).; in short: as §1
Rattus norvegicus [11] = experiment: Compound was tested for its ability (% reversal in rats) to reverse electroconvulsive shock-induced amnesia in rodents at a dose of 0.10 (mg/kg) administered intramuscularly (im).; in short: as §1
Rattus norvegicus [12] = experiment: Compound was tested for its ability (% reversal in rats) to reverse electroconvulsive shock-induced amnesia in rodents at a dose of 0.010 (mg/kg) administered intramuscularly (im).; in short: as §1
Rattus norvegicus [13] = experiment: Compound was tested for its ability (% reversal in rats) to reverse electroconvulsive shock-induced amnesia in rodents at a dose of 0.001 (mg/kg) administered intramuscularly (im); in short: as §1
Rattus norvegicus [14] = experiment: Compound was tested for its ability (% reversal in rats) to reverse electroconvulsive shock-induced amnesia in rodents at a dose of 100 (mg/kg) administered intramuscularly (im).; in short: as §1
Rattus norvegicus [15] = experiment: Compound was tested for its ability (% reversal in rats) to reverse electroconvulsive shock-induced amnesia in rodents at a dose of 1(mg/kg) administered intramuscularly (im); in short: as §1

SMILES: CC(C)CC(CS(=O)(=O)CC(=O)O)NC(=O)C1CCCN1C(=O)OCc1ccccc1 (configuration not stated)
- Reversal (Rattus norvegicus [1]): 50%
- Reversal (Rattus norvegicus [2]): 0%
- Reversal (Rattus norvegicus [3]): 66%

SMILES: CC(C)CC(N)CN1CC(=O)NC(CC(C)C)C1 (configuration not stated)
- Reversal (Rattus norvegicus [4]): 20%
- Reversal (Rattus norvegicus [1]): 50%
- Reversal (Rattus norvegicus [5]): 82%
- Reversal (Rattus norvegicus [2]): 66%
- Reversal (Rattus norvegicus [6]): 83%
- Reversal (Rattus norvegicus [7]): 24%
- Reversal (Rattus norvegicus [8]): 0%

SMILES: CC(C)CC(CNCC(=O)O)NC(=O)C1CCC(=O)N1 (configuration not stated)
- Reversal (Rattus norvegicus [1]): 33%
- Reversal (Rattus norvegicus [2]): 33%
- Reversal (Rattus norvegicus [6]): 33%
- Reversal (Rattus norvegicus [7]): 50%
- Reversal (Rattus norvegicus [8]): 0%
- Reversal (Rattus norvegicus [9]): 66%

SMILES: CC(C)CC(/C=C/CC(N)=O)NC(=O)C1CCC(=O)N1 (configuration not stated)
- Reversal (Rattus norvegicus [10]): 11%
- Reversal (Rattus norvegicus [11]): 44%
- Reversal (Rattus norvegicus [12]): 0%

SMILES: CC(C)CC1CN(C[C@H](CC(C)C)NC(=O)[C@@H]2CCCN2C(=O)OCc2ccccc2)CC(=O)N1 (some centres not stated)
- Reversal (Rattus norvegicus [4]): 0%
- Reversal (Rattus norvegicus [2]): 50%
- Reversal (Rattus norvegicus [6]): 17%
- Reversal (Rattus norvegicus [7]): 80%
- Reversal (Rattus norvegicus [13]): 17%
- Reversal (Rattus norvegicus [8]): 0%

SMILES: CC(C)C[C@@H](CNCC(N)=O)NC(=O)[C@@H]1CCCN1C(=O)OCc1ccccc1
- Reversal (Rattus norvegicus [4]): 0%
- Reversal (Rattus norvegicus [1]): 43%
- Reversal (Rattus norvegicus [2]): 43%
- Reversal (Rattus norvegicus [14]): 0%
- Reversal (Rattus norvegicus [6]): 43%
- Reversal (Rattus norvegicus [8]): 0%

SMILES: CC(C)CC(CNCC(=O)O)NCC1CCCN1C(=O)OCc1ccccc1 (configuration not stated)
- Reversal (Rattus norvegicus [1]): 0%
- Reversal (Rattus norvegicus [2]): 14%
- Reversal (Rattus norvegicus [15]): 10%
- Reversal (Rattus norvegicus [6]): 20%
- Reversal (Rattus norvegicus [7]): 40%
- Reversal (Rattus norvegicus [8]): 0%
